Columns and labels:
NCI-H23 = assay: Growth inhibition of human NCI-H23 cells after 48 hrs by sulforhodamine B assay; format: functional; details: NCI-H23, 48 h
In short: (§1)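 NCI 60-cell-line screen. Compounds tested at five 10-fold dilutions from 10^-4 to 10^-8 M. Cells exposed for the last 48 h of a 72 h incubation, growth estimated by sulforhodamine B protein assay. GI50 is the concentration giving 50% growth inhibition. Values beyond the tested range are expressed as greater or lesser than the extreme concentration.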

NCI-H322M = assay: Growth inhibition of human NCI-H322M cells after 48 hrs by sulforhodamine B assay; format: functional; in short: as §1
NCI-H460 = assay: Growth inhibition of human NCI-H460 cells after 48 hrs by sulforhodamine B assay; format: functional; details: NCI-H460, 48 h; in short: as §1
NCI-H522 = assay: Growth inhibition of human NCI-H522 cells after 48 hrs by sulforhodamine B assay; format: functional; details: NCI-H522, 48 h; in short: as §1
[1] = Growth inhibition of human COLO205 cells after 48 hrs by sulforhodamine B assay; format: functional; details: COLO 205, 48 h; in short: as §1
[2] = Growth inhibition of human HCC2998 cells after 48 hrs by sulforhodamine B assay; format: functional; details: HCC 2998, 48 h; in short: as §1
HT-29 = assay: Growth inhibition of human HT-29 cells after 48 hrs by sulforhodamine B assay; format: functional; details: HT-29, 48 h; in short: as §1
SW-620 = assay: Growth inhibition of human SW620 cells after 48 hrs by sulforhodamine B assay; format: functional; details: SW-620, 48 h
SF-268 = assay: Growth inhibition of human SF268 cells after 48 hrs by sulforhodamine B assay; format: functional; details: SF-268, 48 h
SNB-75 = assay: Growth inhibition of human SNB75 cells after 48 hrs by sulforhodamine B assay; format: functional; details: SNB-75, 48 h
MDA-MB-435 = assay: Growth inhibition of human MDA-MB-435 cells after 48 hrs by sulforhodamine B assay; format: functional; details: MDA-MB-435, 48 h; in short: as §1
SK-MEL-28 [3] = assay: Growth inhibition of human SK-MEL-28 cells after 48 hrs by sulforhodamine B assay; format: functional; details: SK-MEL-28, 48 h
IGROV-1 = assay: Growth inhibition of human IGROV1 cells after 48 hrs by sulforhodamine B assay; format: functional; details: IGROV-1, 48 h; in short: as §1
OVCAR-8 = assay: Growth inhibition of human OVCAR8 cells after 48 hrs by sulforhodamine B assay; format: functional; details: OVCAR-8, 48 h
A498 = assay: Growth inhibition of human A498 cells after 48 hrs by sulforhodamine B assay; format: functional; details: A498, 48 h; in short: as §1
MDA-MB-231 = assay: Growth inhibition of human MDA-MB-231 cells after 48 hrs by sulforhodamine B assay; format: functional; details: MDA-MB-231, 48 h; in short: as §1
[4] = Growth inhibition of human Hs 578T cells after 48 hrs by sulforhodamine B assay; format: functional; in short: as §1
HL-60 [5] = assay: Antiproliferative activity against human HL60 cells after 3 days incubation by alamar blue method; format: functional; details: for GI50: HL-60, 72 h
In short: (§2)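 HL-60 and K562 grown in RPMI 1640, MCF-7 in DMEM, each with 10% FCS, penicillin G and streptomycin. Seeded at 4x10⁴ (HL-60, K562) or 2x10⁴ (MCF-7) cells per well with serial compound dilutions, incubated 3 days at 37 °C. Alamar blue added for 3 h at 37 °C in the dark, fluorescence read at ex 544/em 590 nm. IC50 versus untreated controls by linear regression.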

K562 [6] = assay: Antiproliferative activity against human K562 cells after 3 days incubation by alamar blue method; format: functional; details: for GI50: K562, 72 h; in short: as §2
MCF7 [7] = assay: Antiproliferative activity against human MCF7 cells after 3 days incubation by alamar blue method; format: functional; details: for GI50: MCF7, 72 h; in short: as §2
HL-60 [8] = assay: Induction of apoptosis in human HL60 cells by propidium iodide staining based flow cytometric analysis; format: functional
In short: (§3)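 After treatment, cells harvested, fixed in ice-cold 70% ethanol at 4 °C, stained 30 min at 37 °C in the dark with 100 µg/mL propidium iodide plus 10 µg/mL RNase A; 10,000 gated cells analysed at 488 nm with debris excluded; apoptosis followed over time; mean ± S.E.M. of three independent experiments run in triplicate.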

K562 [9] = assay: Induction of apoptosis in human K562 cells by propidium iodide staining based flow cytometric analysis; format: functional; in short: as §3
MCF7 [10] = assay: Induction of apoptosis in human MCF7 cells by propidium iodide staining based flow cytometric analysis; format: functional; details: TDE = time-dependent effect; in short: as §3
CCRF-CEM = assay: Cytotoxicity against human CCRF-CEM cells after 96 hrs by MTT assay; format: functional, cell-based
In short: (§4)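 ATCC cell lines, mycoplasma-free by Hoechst staining. Haematological lines in RPMI-1640, solid-tumour and normal fibroblast lines in their own media, all with 10% FCS and antibiotics, at 37 °C in 5% CO₂. Compounds added as serial dilutions from a 100 mM DMSO stock diluted in medium. Viability by MTT after 96 h at 37 °C. Mean ± SD of three independent determinations.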

WIL2-NS = assay: Cytotoxicity against human WIL2-NS cells after 96 hrs by MTT assay; format: functional, cell-based; in short: as §4
CCRF-SB = assay: Cytotoxicity against human CCRF-SB cells after 96 hrs by MTT assay; format: functional, cell-based; in short: as §4
MRC5 = assay: Cytotoxicity against human MRC5 cells after 96 hrs by MTT assay; format: cell-based; details: MRC5, 96 h; in short: as §4
[11] = Cytotoxicity against human CRL7065 cells after 96 hrs by MTT assay; format: cell-based; details: CRL-7065, 96 h; in short: as §4
SK-MEL-28 [12] = assay: Cytotoxicity against human SK-MEL-28 cells after 96 hrs by MTT assay; format: functional, cell-based; details: SK-MEL-28, 96 h; in short: as §4
[13] = Cytotoxicity against human SKMES1 cells after 96 hrs by MTT assay; format: functional, cell-based; details: SK-MES-1, 96 h; in short: as §4
DU-145 = assay: Cytotoxicity against human DU145 cells after 96 hrs by MTT assay; format: functional, cell-based; details: DU-145, 96 h; in short: as §4
HepG2 = assay: Cytotoxicity against human HepG2 cells after 96 hrs by MTT assay; format: functional, cell-based; details: HepG2, 96 h; in short: as §4
MCF7 [14] = assay: Cytotoxicity against human MCF7 cells after 96 hrs by MTT assay; format: functional, cell-based; details: MCF7, 96 h; in short: as §4
HL-60 [15] = assay: Induction of cell cycle arrest in human HL60 cells assessed as accumulation at G2/M phase after 18 hrs by propidium iodide staining based flow cytometric analysis; format: functional
In short: (§5)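 Propidium iodide/RNase A flow cytometry of ethanol-fixed cells, 10,000 gated events at 488 nm; G2/M fraction measured after 18 h treatment (HL-60, MCF-7) or 24 h (K562); mean ± S.E.M. of three independent experiments.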

MCF7 [16] = assay: Induction of cell cycle arrest in human MCF7 cells assessed as accumulation at G2/M phase after 18 hrs by propidium iodide staining based flow cytometric analysis; format: functional; in short: as §5

| Compound | GI50 (NCI-H23) [nM] | GI50 (NCI-H322M) [nM] | GI50 (NCI-H460) [nM] | GI50 (NCI-H522) [nM] | GI50 [1] [nM] | GI50 [2] [nM] | GI50 (HT-29) [nM] | GI50 (SW-620) [nM] | GI50 (SF-268) [nM] | GI50 (SNB-75) [nM] | GI50 (MDA-MB-435) [nM] | GI50 (SK-MEL-28 [3]) [nM] | GI50 (IGROV-1) [nM] | GI50 (OVCAR-8) [nM] | GI50 (A498) [nM] | GI50 (MDA-MB-231) [nM] | GI50 [4] [nM] | Activity (HL-60 [5]) | GI50 (HL-60 [5]) [nM] | Activity (K562 [6]) | further results |
| --- | --- | --- | --- | --- | --- | --- | --- | --- | --- | --- | --- | --- | --- | --- | --- | --- | --- | --- | --- | --- | --- |
| COc1ccc(-c2[nH]c3ccccc3c2C=C(C#N)C#N)cc1 | 600 | 490 | 359 | 798 | 223 | 751 | 354 | 440 | 709 | 418 | 128 | 1200 | 1400 | 1200 | 458 | 562 | 241 | Dose-dependent effect | 1080 | Dose-dependent effect | GI50 (K562 [6]): 4780 nM; Activity (MCF7 [7]): Dose-dependent effect; GI50 (MCF7 [7]): > 10000 nM; Activity (HL-60 [8]; TDE = time-dependent effect): tde; Activity (K562 [9]): 44.4%; Activity (K562 [9]; TDE = time-dependent effect): tde; Activity (MCF7 [10]): tde |
| CC(=O)/C(=C\c1c(-c2ccccc2)[nH]c2ccccc12)S(C)(=O)=O | 4000 | 9600 | 2800 | 3600 | 3000 | 8000 | 1600 | 2100 | 4200 | 1500 | 415 | 3300 | 8300 | 5200 | 3900 | 5500 | 1600 | Dose-dependent effect | 2570 | Dose-dependent effect | GI50 (K562 [6]): 7710 nM; Activity (MCF7 [7]): Dose-dependent effect; GI50 (MCF7 [7]): > 10000 nM; Activity (HL-60 [8]; TDE = time-dependent effect): tde; Activity (K562 [9]; TDE = time-dependent effect): tde; Activity (MCF7 [10]): tde |
| COc1ccc(-c2[nH]c3ccccc3c2/C=C(\C#N)S(=O)(=O)c2ccccc2)cc1 | 932 | 1500 | 404 | 3000 | 254 | 1200 | 314 | 506 | 1100 | 379 | 203 | 1800 | 19300 | 1300 | 1100 | 649 | 682 | Dose-dependent effect | 660 | Dose-dependent effect | EC50 (CCRF-CEM): 300 nM; EC50 (WIL2-NS): 400 nM; EC50 (CCRF-SB): 300 nM; EC50 (MRC5): 73000 nM; EC50 [11]: > 100000 nM; EC50 (SK-MEL-28 [12]): > 100000 nM; EC50 [13]: 43000 nM; EC50 (DU-145): 2000 nM; EC50 (HepG2): 11000 nM; EC50 (MCF7 [14]): > 100000 nM; GI50 (K562 [6]): 5280 nM; Activity (MCF7 [7]): Dose-dependent effect; GI50 (MCF7 [7]): 5600 nM; Activity (HL-60 [8]): 65.5%; Activity (HL-60 [8]; TDE = time-dependent effect): tde; Activity (K562 [9]; TDE = time-dependent effect): tde; Activity (MCF7 [10]): tde; Activity (HL-60 [15]): 47.3%; Activity (MCF7 [16]): 40.4% |

Source: ChEMBL document CHEMBL3616442, “Unconventional Knoevenagel-type indoles: Synthesis and cell-based studies for the identification of pro-apoptotic agents” (Eur J Med Chem, 2015)
